According to ChEMBL document CHEMBL3124905, “Isothiocoumarin-3-carboxylic acid derivatives: synthesis, anticancer and antitrypanosomal activity evaluation” (Eur J Med Chem, 2014):

Legend:
Type in all cases: functional
[1] = test system: Trypanosoma brucei brucei; assay: Antitrypanosomal activity against bloodstream form of Trypanosoma brucei brucei strain 90-13 assessed as inhibition of parasite growth at 1 ug/ml after 72 hrs by resazurin reduction test; conditions: strain 90-13, 72 h
How it was run: (§1)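 Trypanosoma brucei brucei 90-13 bloodstream forms, grown in HMI9 with 10% FCS at 37 °C under 5% CO2. Log-phase parasites were seeded at 10^5 cells/mL with or without inhibitor, with stocks prepared in DMSO. After 72 h, resazurin was added and fluorescence was read at 530/590 nm after a further 4 h. Percent growth inhibition was calculated versus drug-free parasites, with DMSO as control.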

[2] = test system: Trypanosoma brucei brucei; assay: Antitrypanosomal activity against bloodstream form of Trypanosoma brucei brucei strain 90-13 assessed as inhibition of parasite growth at 10 ug/ml after 72 hrs by resazurin reduction test; conditions: strain 90-13, 72 h; how it was run: as §1
SF-268 = assay: Anticancer activity against human SF268 cells assessed as cell growth at 100 uM after 48 hrs by SRB assay; conditions: SF-268, 48 h, read-out: Activity
How it was run: (§2)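 NCI one-dose primary screen on a three-line panel (breast MCF7, lung NCI-H460, CNS SF-268). Cells were inoculated and preincubated 24–48 h, then exposed to a single concentration of 10−4 M for 48 h. The endpoint was sulforhodamine B protein staining, and results are expressed as percent growth relative to untreated control cells. Negative values denote cytotoxicity.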

NCI-H460 = assay: Anticancer activity against human NCI-H460 cells assessed as cell growth at 100 uM after 48 hrs by SRB assay; conditions: NCI-H460, 48 h, read-out: Activity; how it was run: as §2
MCF7 = assay: Anticancer activity against human MCF7 cells assessed as cell growth at 100 uM after 48 hrs by SRB assay; conditions: MCF7, 48 h, read-out: Activity; how it was run: as §2
Malme-3M = assay: Growth inhibition of human MALME-3M cells after 48 hrs by SRB assay
How it was run: (§3)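 NCI five-dose assay against the ~60-cell-line panel (nine cancer types). Tenfold dilutions from 10−4 to 10−8 M were used with continuous 48-h exposure and SRB absorbance readout. Percent growth was computed from time-zero, control and treated absorbances. GI50 is the concentration giving 50% lower net protein increase than controls. Values not reached are reported as beyond the tested range.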

[3] = Growth inhibition of human HOP92 cells after 48 hrs by SRB assay; conditions: HOP-92, 48 h; how it was run: as §3

Row | SMILES | inhibition at 1 µg/mL [1] | inhibition at 10 µg/mL [2] | growth at 100 µM (SF-268) | growth at 100 µM (NCI-H460) | growth at 100 µM (MCF7) | GI50 (Malme-3M) | TGI (Malme-3M; read-out: pTGI (converted)) | GI50 [3] | TGI ([3]; read-out: pTGI (converted))
1 | O=C(O)CNC(=O)c1cc2ccccc2c(=O)s1 | 10.8% | 0.18% | – | – | – | – | – | – | –
2 | COc1ccc2cc(C(=O)Nc3cc(C)on3)sc(=O)c2c1OC | 12.2% | 3.93% | 51% | 70% | 52% | – | – | – | –
3 | COc1ccc2cc(C(=O)N3CCCCCC3)sc(=O)c2c1OC | – | – | – | – | – | 34.7 µM | > 100 µM | 2.75 µM | 8.13 µM
4 | COc1ccc2cc(C(=O)NCC(=O)O)sc(=O)c2c1OC | – | – | 112% | 109% | 109% | – | – | – | –
5 | CCOC(=O)c1ccc(NC(=O)c2cc3ccc(OC)c(OC)c3c(=O)s2)cc1 | -0.53% | 20.9% | 117% | 103% | 105% | – | – | – | –
